The source of these data is ChEMBL document CHEMBL4725237, “Synthesis and biological evaluation of triazolyl-substituted benzyloxyacetohydroxamic acids as LpxC inhibitors” (Bioorg Med Chem, 2020).

Values after ≈ are worked out from the molar mass of the structure shown.

Assay [1] relates to Escherichia coli. The assay can be described thus: Antibacterial activity against Escherichia coli D22 incubated assessed as prevention of visible growth for 20 hrs by two-fold serial microbroth dilution method. Format: functional. The procedure, abridged:
(§1)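 Broth microdilution in LB with 5% DMSO. Overnight cultures (LB, 37 °C, 200 rpm) were diluted 1:100 and added to a twofold compound dilution series in DMSO, giving 5·10^6 cfu·mL⁻¹ and final compound 64 to 0.25 µg·mL⁻¹. Plates were incubated 20 h at 37 °C. MIC was taken as the lowest concentration with no visible growth. At least three runs on separate days.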

Assay [2] has as its system Escherichia coli. In words: Antibacterial activity against Escherichia coli BL21 (DE3) assessed as prevention of visible growth incubated for 20 hrs by two-fold serial microbroth dilution method. The format is functional. The procedure, abridged: as §1
The test system of assay [3] is Escherichia coli. The assay can be described thus: Antibacterial activity against Escherichia coli D22 assessed as zone of growth inhibition at 10 mmol incubated for overnight by disc diffusion method. The format is functional. To be noted: dose 10 mM; time 12 hrs. The procedure, abridged: (§2)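 Overnight LB cultures (37 °C, 200 rpm), 150 µL spread on LB agar. 15 µL of compound (10 mM stock in DMSO) was applied to 6 mm filter paper disks, with DMSO as negative and CHIR-090 as positive control. Plates were incubated overnight at 37 °C and the diameter of the growth-inhibition zone was measured. At least three runs on separate days.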

For assay [4], the system named is Escherichia coli. In words: Antibacterial activity against Escherichia coli BL21 (DE3) assessed as zone of growth inhibition at 10 mmol incubated for overnight by disc diffusion method. The format is functional. To be noted: dose 10 mM; time 12 hrs. In outline: as §2
A short description of assay [5]: Inhibition of LpxC C63A mutant in Escherichia coli […] preincubated for 30 mins followed by incubation for 10 mins by spectrophotometric analysis.

On to `C[C@@H](O)[C@H](NC(=O)c1ccc(C#Cc2ccc(CN3CCOCC3)cc2)cc1)C(=O)NO`, for which the minimum inhibitory concentration (MIC) amounted to 0.031 µg/mL (≈ 0.0709 µM) in the assay on Escherichia coli [1] and 0.25 µg/mL (≈ 0.571 µM) with Escherichia coli [2]. Further, the “inhibition zone (IZ)” value in the assay with Escherichia coli [3] stood at 37.5 mm; with Escherichia coli [4], 31.7 mm. Moreover, the concentration for half-maximal inhibition (IC50) in assay [5] was 0.076 µM.
Turning to `O=C(CO[C@H](CO)c1ccc(C#Cc2ccccc2)cc1)NO`, the minimal inhibitory concentration (MIC) in the assay on Escherichia coli [1] came out at 1 µg/mL (≈ 3.21 µM); in the assay on Escherichia coli [2] it was 64 µg/mL (≈ 206 µM). Besides, the “inhibition zone (IZ)” value is reported as 20.5 mm in the assay with Escherichia coli [3] and 9.5 mm with Escherichia coli [4]. The half-inhibitory concentration (IC50) in assay [5] amounted to 86.2 µM.
The like results for `O=C(CO[C@@H](CO)c1ccc(C#Cc2ccccc2)cc1)NO` were, in that order, 32 µg/mL (≈ 103 µM), greater than 64 µg/mL, 13 mm, less than 6 mm and greater than 200 µM.
The like results for `O=C(CO[C@H](Cn1ccnn1)c1ccc(C#Cc2ccccc2)cc1)NO` were, in that order, 1 µg/mL (≈ 2.76 µM), greater than 64 µg/mL, 21 mm, less than 6 mm and 36 µM.
Consider `O=C(CO[C@H](Cn1cc(-c2ccccc2)nn1)c1ccc(OCc2ccccc2)cc1)NO`, for which the MIC was 32 µg/mL (≈ 72 µM) in the assay on Escherichia coli [1] and greater than 64 µg/mL in the assay with Escherichia coli [2]. Moreover, the “inhibition zone (IZ)” value in the assay on Escherichia coli [3] is 10 mm; in the assay with Escherichia coli [4] it was less than 6 mm. Besides, the IC50 in assay [5] is greater than 200 µM.
The like results for `O=C(CO[C@@H](Cn1cc(-c2ccccc2)nn1)c1ccc(C#Cc2ccccc2)cc1)NO` were, in that order, 32 µg/mL (≈ 73 µM), greater than 64 µg/mL, 8.7 mm, less than 6 mm and greater than 200 µM.
`O=C(CO[C@H](Cn1nncc1CO)c1ccc(C#Cc2ccccc2)cc1)NO`: the minimum inhibitory concentration (MIC) in the assay with Escherichia coli [1] was 1 µg/mL (≈ 2.55 µM); with Escherichia coli [2], greater than 64 µg/mL. The “inhibition zone (IZ)” value came to 29.5 mm with Escherichia coli [3] and 10.3 mm with Escherichia coli [4]. Moreover, the IC50 in assay [5] stood at 23.4 µM.
The corresponding values for `O=C(CO[C@H](Cn1nncc1-c1ccccc1)c1ccc(C#Cc2ccccc2)cc1)NO` are 8 µg/mL (≈ 18.2 µM), greater than 64 µg/mL, 10.7 mm, less than 6 mm and greater than 20 µM.
As for `O=C(CO[C@@H](Cn1ccnn1)c1ccc(C#Cc2ccccc2)cc1)NO`, the results for the minimal inhibitory concentration (MIC) with Escherichia coli [1] and with Escherichia coli [2] were no less than 32 µg/mL and greater than 64 µg/mL, respectively. The “inhibition zone (IZ)” value with Escherichia coli [3] is given as 11 mm; in the assay with Escherichia coli [4], less than 6 mm. The half-maximal inhibitory concentration (IC50) in assay [5] is greater than 200 µM.
Regarding `O=C(CO[C@H](Cn1cc(-c2ccccc2)nn1)c1ccc(C#Cc2ccccc2)cc1)NO`, the minimal inhibitory concentration (MIC) with Escherichia coli [1] was 0.25 µg/mL (≈ 0.57 µM); with Escherichia coli [2] it was greater than 64 µg/mL. Moreover, the “inhibition zone (IZ)” value in the assay on Escherichia coli [3] is reported as 12.3 mm; in the assay with Escherichia coli [4], less than 6 mm. Further, the 50% inhibitory concentration (IC50) in assay [5] was 10.4 µM.
Take `O=C(CO[C@H](Cn1ccnn1)c1ccc(OCc2ccccc2)cc1)NO`: the minimum inhibitory concentration (MIC) in the assay on Escherichia coli [1] and with Escherichia coli [2] was greater than 64 µg/mL in each case. Further, the “inhibition zone (IZ)” value in the assay on Escherichia coli [3] is 15 mm; in the assay with Escherichia coli [4] it was less than 6 mm. Besides, the IC50 in assay [5] was greater than 200 µM.
For `O=C(CO[C@H](Cn1cc(CO)nn1)c1ccc(C#Cc2ccccc2)cc1)NO`, the values for the MIC in the assay on Escherichia coli [1] and in the assay with Escherichia coli [2] were 4 µg/mL (≈ 10.2 µM) and greater than 64 µg/mL, respectively. Moreover, the “inhibition zone (IZ)” value in the assay on Escherichia coli [3] is 20.7 mm; with Escherichia coli [4], less than 6 mm. In addition, in assay [5], the half-inhibitory concentration (IC50) came out at 8.5 µM.
